# Source: ChEMBL document CHEMBL2375257, “Synthesis of C- and O-prenylated tetrahydroxystilbenes and O-prenylated cinnamates and their action towards cancer cells” (Eur J Med Chem, 2013)
# Tested on: K562
# Experiment: Cytotoxicity against human K562 cells assessed as growth inhibition after 72 hrs by MTT assay
# Format: functional, cell-based
# Settings: for IC50: K562, 72 h
# Outline: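 K562 leukaemia cells exposed to compounds for 72 h at 37 °C in a humidified 5% CO2 incubator, with MTT read-out. IC50 is the concentration inhibiting cell growth by 50%, estimated from two concentrations per compound. Values are the mean of two independent assays, each run in duplicate; coefficients of variation <10%.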
SMILES,growth inhibition (GI),IC50 [µM]
COC(=O)/C=C/c1ccc(OC/C=C(\C)CO)cc1,Dose-dependent effect,70.8
COc1cc(CCc2cc(O)cc(OCC=C(C)C)c2)ccc1O,Dose-dependent effect,63
COC(=O)/C=C/c1ccc(OCC=C(C)C)cc1,Dose-dependent effect,97.7
COc1cc(/C=C/c2cc(O)cc(OC)c2CC=C(C)C)ccc1O,Dose-dependent effect,0.1
COc1cc(CCc2cc(O)cc(OC)c2CC=C(C)C)ccc1O,Dose-dependent effect,10
COC(=O)/C=C/c1ccc(OC/C=C(\C)C=O)cc1,Dose-dependent effect,57.5
COc1ccc(/C=C/c2cc(O)cc(OCC=C(C)C)c2)cc1O,Dose-dependent effect,46.8
COc1ccc(CCc2cc(O)cc(OCC=C(C)C)c2)cc1O,Dose-dependent effect,31.6
COc1cc(/C=C/c2cc(O)cc(OCC=C(C)C)c2)ccc1O,Dose-dependent effect,21
